Measurements published in ChEMBL document CHEMBL2163334, “Discovery of highly potent and selective pan-Aurora kinase inhibitors with enhanced in vivo antitumor therapeutic index” (J Med Chem, 2012).
Active and inactive are the calls of the source. No cut-off for these calls is given here.

How the values were obtained:
Aurora kinase B [1] = molecular target: T1, Aurora kinase B (Homo sapiens, UniProt Q96GD4); experiment: Binding affinity to Aurora kinase B catalytic domain by competition binding assay
T1 sequence (Q96GD4 whole entry, the tested form may be a part): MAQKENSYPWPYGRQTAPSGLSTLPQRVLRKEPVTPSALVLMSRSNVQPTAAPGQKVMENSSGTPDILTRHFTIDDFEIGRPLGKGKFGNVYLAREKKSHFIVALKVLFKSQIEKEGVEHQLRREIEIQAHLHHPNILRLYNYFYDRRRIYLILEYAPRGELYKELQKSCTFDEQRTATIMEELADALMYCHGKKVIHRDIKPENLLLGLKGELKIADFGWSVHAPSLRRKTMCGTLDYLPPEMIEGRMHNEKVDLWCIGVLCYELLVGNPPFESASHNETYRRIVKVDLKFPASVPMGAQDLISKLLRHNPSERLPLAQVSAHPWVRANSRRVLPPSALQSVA

Aurora kinase B [2] = molecular target: T1, Aurora kinase B; experiment: Inhibition of Aurora kinase B-mediated histone H3 Ser10 phosphorylation in human HCT116 cells after 2 hrs by sandwich ELISA; format: cell-based, HCT-116
Method in brief: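 HCT-116 cells seeded 4 × 10⁴/well, 4-6 h at 37 °C, then arrested overnight (16-18 h) with nocodazole at 66 ng/mL final. Treated 2 h with nine-point 3-fold dilutions in DMSO; lysed with phosphatase inhibitor, phospho-H3 (Ser10) sandwich ELISA read at 450 nm. IC50 = 50% inhibition of phosphorylation; duplicate runs averaged.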

Aurora kinase A [3] = molecular target: T2, Aurora kinase A (Homo sapiens, UniProt O14965); experiment: Binding affinity to Aurora kinase A catalytic domain by competition binding assay
T2 sequence (O14965 whole entry): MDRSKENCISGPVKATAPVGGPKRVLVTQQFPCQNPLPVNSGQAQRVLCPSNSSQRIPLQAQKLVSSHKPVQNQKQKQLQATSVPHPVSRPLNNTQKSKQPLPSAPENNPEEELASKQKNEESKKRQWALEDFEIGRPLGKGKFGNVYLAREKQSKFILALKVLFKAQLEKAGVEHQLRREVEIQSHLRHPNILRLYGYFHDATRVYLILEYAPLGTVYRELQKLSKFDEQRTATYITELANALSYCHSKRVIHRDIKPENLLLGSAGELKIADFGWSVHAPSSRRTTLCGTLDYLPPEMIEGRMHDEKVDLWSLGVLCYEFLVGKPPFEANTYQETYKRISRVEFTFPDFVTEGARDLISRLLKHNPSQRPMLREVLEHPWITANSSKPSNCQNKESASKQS

[4] = Clearance in Sprague-Dawley rat at 1 mg/kg, iv administered using PEG400/water as vehicle; format: ADME, organism-based; design: dose 1 mg/kg, route intravenous; conditions: in vivo
Method in brief: (§1)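 SD rats fasted overnight, given 1 mg/kg iv in PEG400/water (3:1, v/v); three per arm. Blood into K3 EDTA at 5, 15, 30 min, 1, 2, 4, 6, 24 h, spun at 4 °C; plasma extracted with six volumes acetonitrile plus internal standard and quantified by LC-MS/MS (C8 column, formic acid/ACN gradient).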

HCT-116 [5] = experiment: Antiproliferative activity against human HCT116 cells after 72 hrs by BrdU-based ELISA; format: functional, cell-based; conditions: HCT-116, 72 h
Method in brief: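 HCT-116 cells in McCoy's 5A with 10% FBS and pen/strep, seeded 800 cells/well, left overnight at 37 °C, 5% CO2. Nine-point 3-fold serial dilutions in DMSO added for 72 h; BrdU colorimetric ELISA read at 450 and 690 nm. IC50 is the concentration halving proliferation; duplicate runs averaged.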

HCT-116 [6] = experiment: Antitumor activity against human HCT116 cells xenografted in athymic nude rat assessed as tumor stasis at 10 to 20 mg/kg, iv administered every other day from day 10 post tumor-injection for 3 weeks measured upto 40 days; format: functional, organism-based
Method in brief: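 HCT-116 flank xenografts in nude rats, groups of 10 at mean 301-306 mm³; iv tail-vein dosing in TPPW at 10 mL/kg on days 1,3,5,8,10,12,15,17,19; tumors followed after dosing stopped, study ending day 42 or day 60.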

Aurora kinase C = molecular target: T3, Aurora kinase C (Homo sapiens, UniProt Q9UQB9); experiment: Binding affinity to Aurora kinase C
T3 sequence (Q9UQB9 whole entry): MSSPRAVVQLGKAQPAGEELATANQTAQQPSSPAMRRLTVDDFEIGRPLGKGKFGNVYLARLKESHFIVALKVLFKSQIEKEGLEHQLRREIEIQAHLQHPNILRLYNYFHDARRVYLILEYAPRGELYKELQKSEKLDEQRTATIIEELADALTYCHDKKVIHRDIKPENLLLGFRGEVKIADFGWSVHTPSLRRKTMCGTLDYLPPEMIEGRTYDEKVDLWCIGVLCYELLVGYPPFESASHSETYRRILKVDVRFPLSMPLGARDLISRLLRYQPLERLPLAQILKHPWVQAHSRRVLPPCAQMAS

[7] = Volume of distribution in Nu/Nu rat at 3 mg/kg, iv administered using TPPW as vehicle; format: ADME, organism-based; design: dose 3 mg/kg, route intravenous; conditions: in vivo
Method in brief: (§2)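 Plasma from K3 EDTA blood at 5, 15, 30 min, 1, 2, 4, 6, 24 h; acetonitrile extraction with internal standard, LC-MS/MS on C8 column, 5-95% ACN gradient with 0.05% formic acid.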

HCT-116 [8] = experiment: Antitumor activity against human HCT116 cells xenografted in athymic nude rat assessed as tumor growth inhibition at 10 mg/kg, iv administered every other day from day 10 post tumor-injection for 3 weeks relative to vehicle treated control; format: functional; conditions: read-out: TGI
Method in brief: (§3)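 Subcutaneous flank HCT-116 xenografts in nude rats; at Day 1 groups of 10 with mean tumor 301-306 mm³. Tail-vein iv in TPPW (2% Tween-80, 5% propylene glycol, 10% PG-400, 83% water) at 10 mL/kg, weight-adjusted: days 1,3,5,8,10,12,15,17,19 or days 1-4, 8-11, 15-18. Irinotecan control 100 mg/kg ip weekly ×3.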

Aurora kinase B [9] = molecular target: T1, Aurora kinase B; experiment: Inhibition of Aurora kinase B in human HCT116 cells assessed as induction of 8N polyploidy; format: cell-based; conditions: HCT-116
[10] = AUC (0 to infinity) in Nu/Nu rat at 3 mg/kg, iv administered using TPPW as vehicle; format: ADME, organism-based; design: time infinity, dose 3 mg/kg, route intravenous; conditions: plasma; method in brief: as §2
[11] = AUC (0 to infinity) in Nu/Nu rat at 30 mg/kg, iv administered using TPPW as vehicle; format: ADME, organism-based; design: time infinity, dose 30 mg/kg, route intravenous; conditions: plasma; method in brief: as §2
HCT-116 [12] = experiment: Antitumor activity against human HCT116 cells xenografted in athymic nude rat assessed as tumor growth inhibition at 5 mg/kg, iv administered QD for 4 days per week followed by 3 days off per week for 3 weeks; format: functional, organism-based; design: dose 5 mg/kg; method in brief: as §3
[13] = Volume of distribution in Nu/Nu rat at 30 mg/kg, iv administered using TPPW as vehicle; format: ADME, organism-based; design: dose 30 mg/kg, route intravenous; conditions: in vivo; method in brief: as §2
[14] = Clearance in athymic Nu/Nu rat at 30 mg/kg, iv administered using TPPW as vehicle; format: ADME, organism-based; design: dose 30 mg/kg, route intravenous; conditions: in vivo; method in brief: as §2
[15] = Half life in Nu/Nu rat at 10 mg/kg, iv administered using TPPW as vehicle; format: ADME, organism-based; design: dose 10 mg/kg, route intravenous; conditions: in vivo; method in brief: as §2
Rattus norvegicus [16] = experiment: Toxicity in athymic nude rat bearing human HCT116 cells assessed body weight loss at 40 mg/kg, iv administered every other day from day 10 post tumor-injection for 3 weeks; format: organism-based, HCT-116; design: dose 40 mg/kg, route intravenous; conditions: in vivo, 504 h; method in brief: as §3
[17] = Clearance in athymic Nu/Nu rat at 10 mg/kg, iv administered using TPPW as vehicle; format: ADME, organism-based; design: dose 10 mg/kg, route intravenous; conditions: in vivo; method in brief: as §2
[18] = Half life in Nu/Nu rat at 3 mg/kg, iv administered using TPPW as vehicle; format: ADME, organism-based; design: dose 3 mg/kg, route intravenous; conditions: in vivo; method in brief: as §2
[19] = Volume of distribution in Sprague-Dawley rat at 1 mg/kg, iv administered using PEG400/water as vehicle; format: ADME, organism-based; design: dose 1 mg/kg, route intravenous; conditions: in vivo; method in brief: as §1
Rattus norvegicus [20] = experiment: Toxicity in athymic nude rat bearing human HCT116 cells assessed body weight loss up to 20 mg/kg, iv administered every other day from day 10 post tumor-injection for 3 weeks; format: organism-based, HCT-116; design: dose 20 mg/kg, route intravenous; conditions: in vivo, 504 h; method in brief: as §3
[21] = Protein binding in plasma; format: ADME, cell-free; conditions: read-out: PPB
Aurora kinase A [22] = molecular target: T2, Aurora kinase A; experiment: Inhibition of Aurora kinase A autophosphorylation in human HEK293 cells after 2 hrs by phosphor antibody readout assay; format: cell-based
Rattus norvegicus [23] = experiment: Toxicity in athymic nude rat bearing human HCT116 cells assessed as adverse effects at 5 to 10 mg/kg, iv administered QD for 4 days per week followed by 3 days off per week for 3 weeks; format: organism-based, HCT-116; design: dose 5-10 mg/kg, route intravenous; conditions: in vivo; method in brief: as §3
HCT-116 [24] = experiment: Antitumor activity against human HCT116 cells xenografted in athymic nude rat assessed as tumor growth inhibition at 10 mg/kg, iv administered QD for 4 days per week followed by 3 days off per week for 3 weeks; format: functional, organism-based; design: dose 10 mg/kg; method in brief: as §3
[25] = Half life in Nu/Nu rat at 30 mg/kg, iv administered using TPPW as vehicle; format: ADME, organism-based; design: dose 30 mg/kg, route intravenous; conditions: in vivo; method in brief: as §2
[26] = Volume of distribution in Nu/Nu rat at 10 mg/kg, iv administered using TPPW as vehicle; format: ADME, organism-based; design: dose 10 mg/kg, route intravenous; conditions: in vivo; method in brief: as §2
[27] = AUC (0 to infinity) in Sprague-Dawley rat at 1 mg/kg, iv administered using PEG400/water as vehicle; format: ADME, organism-based; design: time infinity, dose 1 mg/kg, route intravenous; conditions: plasma; method in brief: as §1
[28] = AUC (0 to infinity) in Nu/Nu rat at 10 mg/kg, iv administered using TPPW as vehicle; format: ADME, organism-based; design: time infinity, dose 10 mg/kg, route intravenous; conditions: plasma; method in brief: as §2
[29] = Clearance in athymic Nu/Nu rat at 3 mg/kg, iv administered using TPPW as vehicle; format: ADME, organism-based; design: dose 3 mg/kg, route intravenous; conditions: in vivo; method in brief: as §2
[30] = Half life in Sprague-Dawley rat at 1 mg/kg, iv administered using PEG400/water as vehicle; format: ADME, organism-based; design: dose 1 mg/kg, route intravenous; conditions: in vivo; method in brief: as §1
HCT-116 [31] = experiment: Antitumor activity against human HCT116 cells xenografted in athymic nude rat assessed as tumor growth inhibition at 20 mg/kg, iv administered every other day from day 10 post tumor-injection for 3 weeks relative to vehicle treated control; format: functional; conditions: read-out: TGI; method in brief: as §3

Cc1cc(Nc2nc(Sc3ccc(NC(=O)CN4CC[C@@H](C(=O)NC(C)(C)C)C4)cc3)nn3cccc23)n[nH]1
Kd (Aurora kinase B [1]): 3.1 nM
IC50 (Aurora kinase B [2]): 6.2 nM
Kd (Aurora kinase A [3]): 5.6 nM
clearance [4]: 48 mL/min/kg
IC50 (HCT-116 [5]): 1 nM

Cc1cc(Nc2nc(Sc3ccc(NC(=O)CN4CC[C@@H](C(=O)NC5CCCC5)C4)cc3)nn3cccc23)n[nH]1
Activity (HCT-116 [6]): Active
Kd (Aurora kinase C): < 10 nM
Kd (Aurora kinase B [1]): 1.9 nM
Vd [7]: 1 L/kg
inhibition in vivo at 10 mg/kg (HCT-116 [8]): 77%
inhibition (Aurora kinase B [9]): Dose-dependent effect
IC50 (Aurora kinase B [2]): 3 nM
AUC(0-inf) [10]: 3.2 µM·h
Kd (Aurora kinase A [3]): 9.3 nM
AUC(0-inf) [11]: 62.5 µM·h
TGI (HCT-116 [12]): Active
Vd [13]: 0.84 L/kg
clearance [4]: 16.9 mL/min/kg
clearance [14]: 14.7 mL/min/kg
half-life [15]: 3.8 h
Activity (Rattus norvegicus [16]): > 10%
clearance [17]: 20.7 mL/min/kg
half-life [18]: 1.5 h
Vd [19]: 3.49 L/kg
Activity (Rattus norvegicus [20]): Non-toxic
fraction unbound [21]: 0.01
IC50 (Aurora kinase A [22]): 2 nM
Activity (Rattus norvegicus [23]): Non-toxic
TGI (HCT-116 [24]): Active
half-life [25]: 3.4 h
Vd [26]: 1.1 L/kg
AUC(0-inf) [27]: 1.8 µM·h
AUC(0-inf) [28]: 14.6 µM·h
IC50 (HCT-116 [5]): 2.3 nM
clearance [29]: 27.9 mL/min/kg
half-life [30]: 9.4 h
inhibition in vivo at 20 mg/kg (HCT-116 [31]): 82%

Cc1cc(Nc2nc(Sc3ccc(NC(=O)CN4CC[C@@H](C(=O)NCC(F)(F)F)C4)cc3)nn3cccc23)n[nH]1
Kd (Aurora kinase B [1]): 2.2 nM
IC50 (Aurora kinase B [2]): 7 nM
Kd (Aurora kinase A [3]): 2.5 nM
clearance [4]: 35 mL/min/kg
IC50 (HCT-116 [5]): 0.9 nM

Cc1cc(Nc2nc(Sc3ccc(NC(=O)CN4CC[C@@H](C(=O)Nc5ccc(F)cc5)C4)cc3)nn3cccc23)n[nH]1
Kd (Aurora kinase B [1]): 6.9 nM
IC50 (Aurora kinase B [2]): 42.2 nM
Kd (Aurora kinase A [3]): 19.5 nM
IC50 (HCT-116 [5]): 3.8 nM

Cc1cc(Nc2nc(Sc3ccc(NC(=O)CN4CC[C@@H](OCCO)C4)cc3)nn3cccc23)n[nH]1
Kd (Aurora kinase B [1]): 1.7 nM
IC50 (Aurora kinase B [2]): 13 nM
Kd (Aurora kinase A [3]): 4.5 nM
IC50 (HCT-116 [5]): 5 nM
